# Active and inactive are the calls of the source.
# Assays:
# [1] = test system: SF-268; assay: Cytotoxicity against human SF268 cells assessed as cell growth at 800 nM by sulforhodamine B assay relative to control; format: functional; conditions: read-out: Activity
# [2] = test system: BT-549; assay: Cytotoxicity against human BT549 cells assessed as cell growth at 8 uM by sulforhodamine B assay relative to control; format: functional; conditions: read-out: Activity
# Outline: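 Run at NCI in the DTP 60-cell-line human tumor panel by standard procedure. Compounds were first screened at a single concentration, then tested at five tenfold-spaced concentrations. GI50 is the concentration reducing treated-cell growth to half that of untreated controls; TGI is the concentration completely halting growth.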
# [3] = test system: SK-MEL-5; assay: Cytotoxicity against human SK-MEL-5 cells assessed as cell growth at 80 nM by sulforhodamine B assay relative to control; format: functional; conditions: read-out: Activity
# [4] = test system: PC-3; assay: Cytotoxicity against human PC3 cells assessed as cell growth at 8 uM by sulforhodamine B assay relative to control; format: functional; conditions: read-out: Activity
# [5] = test system: HCT-116; assay: Cytotoxicity against human HCT116 cells assessed as cell growth at 800 nM by sulforhodamine B assay relative to control; format: functional; conditions: read-out: Activity
# [6] = test system: UO-31; assay: Cytotoxicity against human UO31 cells assessed as cell growth at 80 nM by sulforhodamine B assay relative to control; format: functional; conditions: read-out: Activity
# [7] = test system: MOLT-4; assay: Cytotoxicity against human MOLT4 cells by sulforhodamine B assay; format: functional
# Outline: (§1)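 NCI Developmental Therapeutics Program 60-cell-line human tumor panel screen, run at NCI. A single-concentration pre-screen was followed by a five-concentration dose-response in 10-fold steps. GI50 is the concentration that reduces growth of treated cells to half that of untreated control cells. TGI is the concentration that completely halts growth.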
# [8] = test system: T47D; assay: Cytotoxicity against human T47D cells assessed as cell growth at 800 nM by sulforhodamine B assay relative to control; format: functional; conditions: read-out: Activity
# [9] = test system: SNB-19; assay: Cytotoxicity against human SNB19 cells assessed as cell growth at 8 nM by sulforhodamine B assay relative to control; format: functional; conditions: read-out: Activity
# [10] = test system: SF-295; assay: Cytotoxicity against human SF295 cells assessed as cell growth at 8 uM by sulforhodamine B assay relative to control; format: functional; conditions: read-out: Activity
# [11] = test system: HCT-116; assay: Cytotoxicity against human HCT116 cells assessed as cell growth at 80 uM by sulforhodamine B assay relative to control; format: functional; conditions: read-out: Activity
# [12] = test system: EKVX; assay: Cytotoxicity against human EKVX cells assessed as cell growth at 8 uM by sulforhodamine B assay relative to control; format: functional; conditions: read-out: Activity
# [13] = test system: Candida albicans; assay: Antimicrobial activity against Candida albicans ATCC 90028 by CLSI method; format: functional, organism-based
# [14] = test system: SK-MEL-2; assay: Cytotoxicity against human SK-MEL-2 cells assessed as cell growth at 8 nM by sulforhodamine B assay relative to control; format: functional; conditions: read-out: Activity
# [15] = test system: EKVX; assay: Cytotoxicity against human EKVX cells assessed as cell growth at 80 uM by sulforhodamine B assay relative to control; format: functional; conditions: read-out: Activity
# [16] = test system: Hs-578T; assay: Cytotoxicity against human Hs578T cells assessed as cell growth at 8 nM by sulforhodamine B assay relative to control; format: functional; conditions: read-out: Activity
# [17] = test system: SR; assay: Cytotoxicity against human SR cells assessed as cell growth at 8 nM by sulforhodamine B assay relative to control; format: functional; conditions: read-out: Activity
# [18] = test system: SF-295; assay: Cytotoxicity against human SF295 cells assessed as cell growth at 800 nM by sulforhodamine B assay relative to control; format: functional; conditions: read-out: Activity
# [19] = test system: HOP-92; assay: Cytotoxicity against human HOP92 cells assessed as cell growth at 80 uM by sulforhodamine B assay relative to control; format: functional; conditions: read-out: Activity
# [20] = test system: SW-620; assay: Antitumor activity against human SW620 cells xenografted in mouse assessed as tumor cell killing at 4.7 mg/kg, ip qd for 4 days by MTT assay; format: functional, organism-based; design: dose 4.7 mg/kg
# Outline: (§2)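 Hollow-fiber assay in mice. Tumor lines were grown in RPMI-1640 with 10% FBS and 2 mM glutamine. Cells at 2 × 10^6 cells/ml were loaded into 1 mm PVDF fibers (500,000 Da cutoff), heat-sealed at 2 cm and held 24–48 h at 37 °C, 5% CO2 before implantation. Compound was given IP. Fibers were collected the day after the fourth treatment for MTT (OD 540 nm, group means). A ≥50% cut in percent net growth versus vehicle counted as positive.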
# [21] = test system: IGROV-1; assay: Cytotoxicity against human IGROV1 cells by sulforhodamine B assay; format: functional; conditions: for TGI: read-out: pTGI (converted); outline: as §1
# [22] = test system: SN12C; assay: Cytotoxicity against human SN12C cells assessed as cell growth at 80 uM by sulforhodamine B assay relative to control; format: functional; conditions: read-out: Activity
# [23] = test system: MOLT-4; assay: Cytotoxicity against human MOLT4 cells assessed as cell growth at 8 uM by sulforhodamine B assay relative to control; format: functional; conditions: read-out: Activity
# [24] = test system: HCT-116; assay: Cytotoxicity against human HCT116 cells by sulforhodamine B assay; format: functional; conditions: for TGI: read-out: pTGI (converted)
# Outline: (§3)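 Run by the NCI Developmental Therapeutics Program on its 60-line human tumour cell panel using the standard procedure. Compounds went through a single-concentration prescreen first, and those active by NCI criteria went on to a five-concentration growth-inhibition test. GI50 is the concentration that cuts growth of treated cells to half that of untreated control cells.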
# [25] = test system: U-251; assay: Cytotoxicity against human U251 cells by sulforhodamine B assay; format: functional; conditions: for TGI: read-out: pTGI (converted); outline: as §1
# [26] = test system: SR; assay: Cytotoxicity against human SR cells by sulforhodamine B assay; format: functional; conditions: for TGI: read-out: pTGI (converted); outline: as §1
# [27] = test system: SK-OV-3; assay: Cytotoxicity against human SKOV3 cells assessed as cell growth at 8 nM by sulforhodamine B assay relative to control; format: functional; conditions: read-out: Activity
# [28] = test system: MDA-MB-231; assay: Antitumor activity against human MDA-MB-231 cells xenografted in mouse assessed as tumor cell killing at 4.7 mg/kg, ip qd for 4 days by MTT assay; format: functional, organism-based; design: dose 4.7 mg/kg; outline: as §2
# [29] = test system: UACC-62; assay: Cytotoxicity against human UACC62 cells assessed as cell growth at 8 nM by sulforhodamine B assay relative to control; format: functional; conditions: read-out: Activity
# [30] = test system: OVCAR-3; assay: Antitumor activity against human OVCAR3 cells xenografted in mouse assessed as tumor cell killing at 4.7 mg/kg, ip qd for 4 days by MTT assay; format: functional, organism-based; design: dose 4.7 mg/kg; outline: as §2
# [31] = test system: EKVX; assay: Cytotoxicity against human EKVX cells assessed as cell growth at 80 nM by sulforhodamine B assay relative to control; format: functional; conditions: read-out: Activity
# [32] = test system: SK-MEL-2; assay: Cytotoxicity against human SK-MEL-2 cells assessed as cell growth at 800 nM by sulforhodamine B assay relative to control; format: functional; conditions: read-out: Activity
# [33] = test system: HCC 2998; assay: Cytotoxicity against human HCC2998 cells by sulforhodamine B assay; format: functional; outline: as §3
# [34] = test system: SW-620; assay: Cytotoxicity against human SW620 cells assessed as cell growth at 800 nM by sulforhodamine B assay relative to control; format: functional; conditions: read-out: Activity
# [35] = test system: SW-620; assay: Cytotoxicity against human SW620 cells assessed as cell growth at 8 nM by sulforhodamine B assay relative to control; format: functional; conditions: read-out: Activity
# [36] = test system: LOX IMVI; assay: Cytotoxicity against human LOXIMVI cells assessed as cell growth at 8 uM by sulforhodamine B assay relative to control; format: functional; conditions: read-out: Activity
# [37] = test system: HOP-92; assay: Cytotoxicity against human HOP92 cells assessed as cell growth at 80 nM by sulforhodamine B assay relative to control; format: functional; conditions: read-out: Activity
smiles,measurement,setting,value
C/C=C1\NC(=O)[C@H](Cc2ccccc2)NC(=O)[C@@H](C(C)C)NC(=O)[C@@H]([C@@H](C)CC)NC(=O)[C@H](NC(=O)[C@H](NC(=O)[C@H](CCCNCc2ccc(N3CCOCC3)cc2)NC(=O)[C@H]2CCCN2C(=O)[C@H](NC(=O)[C@@H](NC(=O)[C@@H](NC(=O)[C@H](NC(=O)CCCC(C)C)C(C)C)[C@@H](C)O)C(C)C)C(C)C)[C@@H](C)CC)[C@@H](C)OC(=O)[C@H](C(C)C)NC1=O,growth at 0.8 µM,[1],90%
same,growth at 8 µM,[2],-66%
same,growth at 0.08 µM,[3],101%
same,growth at 8 µM,[4],-91%
same,growth at 0.8 µM,[5],104%
same,growth at 0.08 µM,[6],104%
same,GI50,[7],20400 nM
same,LC50,[7],> 75900 nM
same,TGI,[7]; read-out: pTGI,> 75900 nM
same,growth at 0.8 µM,[8],-23%
same,growth at 0.008 µM,[9],95%
same,growth at 8 µM,[10],-40%
same,growth at 80 µM,[11],-58%
same,growth at 8 µM,[12],-76%
same,IC50,[13],5760 nM
same,MFC,[13],> 20 µM
same,MIC,[13],20 µM
same,growth at 0.008 µM,[14],105%
same,growth at 80 µM,[15],-46%
same,growth at 0.008 µM,[16],109%
same,growth at 0.008 µM,[17],103%
same,growth at 0.8 µM,[18],101%
same,growth at 80 µM,[19],-62%
same,Activity,[20],inactive
same,GI50,[21],813 nM
same,TGI,[21],2000 nM
same,growth at 80 µM,[22],-17%
same,growth at 8 µM,[23],83%
same,GI50,[24],1550 nM
same,LC50,[24],6030 nM
same,TGI,[24],3090 nM
same,GI50,[25],1000 nM
same,LC50,[25],3890 nM
same,TGI,[25],2000 nM
same,GI50,[26],3020 nM
same,LC50,[26],> 75900 nM
same,TGI,[26],36300 nM
same,growth at 0.008 µM,[27],107%
same,Activity,[28],inactive
same,growth at 0.008 µM,[29],102%
same,Activity,[30],inactive
same,growth at 0.08 µM,[31],98%
same,growth at 0.8 µM,[32],105%
same,LC50,[33],3310 nM
same,GI50,[33]; read-out: GI50,250 nM
same,TGI,[33]; read-out: TGI,877 nM
same,GI50,[33]; read-out: pGI50 (converted),251 nM
same,TGI,[33]; read-out: pTGI (converted),871 nM
same,growth at 0.8 µM,[34],75%
same,growth at 0.008 µM,[35],104%
same,growth at 8 µM,[36],20%
same,growth at 0.08 µM,[37],96%
C/C=C1\NC(=O)[C@H](Cc2ccccc2)NC(=O)[C@@H](C(C)C)NC(=O)[C@@H]([C@@H](C)CC)NC(=O)[C@H](NC(=O)[C@H](NC(=O)[C@H](CCCNCc2ccc(F)c(C)c2)NC(=O)[C@H]2CCCN2C(=O)[C@H](NC(=O)[C@@H](NC(=O)[C@@H](NC(=O)[C@H](NC(=O)CCCC(C)C)C(C)C)[C@@H](C)O)C(C)C)C(C)C)[C@@H](C)CC)[C@@H](C)OC(=O)[C@H](C(C)C)NC1=O,growth at 0.8 µM,[1],63%
same,growth at 8 µM,[2],-88%
same,growth at 0.08 µM,[3],99%
same,growth at 8 µM,[4],-95%
same,growth at 0.8 µM,[5],104%
same,growth at 0.08 µM,[6],106%
same,GI50,[7],2140 nM
same,LC50,[7],> 75900 nM
same,growth at 0.8 µM,[8],-50%
same,growth at 0.008 µM,[9],99%
same,growth at 8 µM,[10],-89%
same,growth at 80 µM,[11],-94%
same,growth at 8 µM,[12],-82%
same,IC50,[13],3640 nM
same,MFC,[13],20 µM
same,MIC,[13],10 µM
same,growth at 0.008 µM,[14],98%
same,growth at 80 µM,[15],-59%
same,growth at 0.008 µM,[16],102%
same,growth at 0.008 µM,[17],90%
same,growth at 0.8 µM,[18],89%
same,growth at 80 µM,[19],-91%
same,Activity,[20],inactive
same,GI50,[21],708 nM
same,TGI,[21],1860 nM
same,growth at 80 µM,[22],-96%
same,growth at 8 µM,[23],-5%
same,GI50,[24],1380 nM
same,LC50,[24],4270 nM
same,TGI,[24],2450 nM
same,GI50,[25],363 nM
same,LC50,[25],3160 nM
same,TGI,[25],1260 nM
same,GI50,[26],1580 nM
same,LC50,[26],> 75900 nM
same,TGI,[26],3470 nM
same,growth at 0.008 µM,[27],102%
same,Activity,[28],inactive
same,growth at 0.008 µM,[29],103%
same,Activity,[30],inactive
same,growth at 0.08 µM,[31],97%
same,growth at 0.8 µM,[32],100%
same,LC50,[33],891 nM
same,GI50,[33]; read-out: GI50,172 nM
same,TGI,[33]; read-out: TGI,367 nM
same,GI50,[33]; read-out: pGI50 (converted),174 nM
same,TGI,[33]; read-out: pTGI (converted),363 nM
same,growth at 0.8 µM,[34],40%
same,growth at 0.008 µM,[35],99%
same,growth at 8 µM,[36],-85%
same,growth at 0.08 µM,[37],105%

# Reference: ChEMBL document CHEMBL1921722, “In vitro and in vivo evaluation of select kahalalide F analogs with antitumor and antifungal activities” (Bioorg Med Chem, 2011)
